The subject of data set [1] is L1210. The data set can be described thus: Intracellular concentration was determined in murine L1210 cells after treatment with 100 uM compound for 48 h. As to conditions: Mus musculus. The data set is classed as functional, cell-based. The gist of the method: (§1)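 Murine leukemia L1210 cells exposed to the compound, 48 h unless another time is indicated. Intracellular level measured as pmol/10^6 cells. Converted to concentration using about 1 µL volume per 10^6 untreated cells.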

Data set [2] deals with L1210. Description: Ratio of intracellular concentration to that of treatment concentration in L1210 cells. The data set is classed as functional, Mus musculus.
Data set [3] concerns L1210. Description: Inhibitory concentration against growth of murine L1210 cells at 96 hours. The data set is classed as functional, cell-based. The settings on record: Mus musculus, L1210, 96 h. In short, it runs like this: (§2)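 Proliferation of murine leukemia L1210 cells measured after 48 h or 96 h exposure. IC50 reported as the mean of at least two experiments. Variation from the mean was typically 10–25% for the 96-h values.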

The subject of data set [4] is L1210. Description: Ability to compete with [3H]SPD for the polyamine transport apparatus in L1210 cells. The data set is classed as functional, cell-based, Mus musculus.
Data set [5] in a line: Iron clearing efficiency in bile of rodents following a subcutaneous dosage of 300 umol/kg. The data set is classed as functional. The gist of the method:
(§3)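 Bile-duct-cannulated rats given a subcutaneous dose of 300 µmol/kg, equivalent in iron-binding capacity to 450 µmol/kg of the 3:1 ligands. Chelator-induced iron excretion measured in both bile and urine. Bile collected as multiple samples to follow excretion kinetics.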

Data set [6] in a line: Iron clearing efficiency in urine of rodents following a subcutaneous dosage of 300 umol/kg. The data set is classed as functional. In short, it runs like this:
as §3

Data set [7] is described as follows: Iron clearing efficiency in bile-duct-cannulated rodents following a subcutaneous dosage of 300 umol/kg. The data set is classed as functional. The gist of the method: as §3
In data set [8] the test system is L1210. Description: Inhibitory concentration against growth of murine L1210 cells at 48 hours. The data set is classed as functional, cell-based. The settings on record: Mus musculus, L1210, 48 h. In short, it runs like this:
as §2

For data set [9], the system named is L1210. The data set can be described thus: Intracellular concentration was determined in murine L1210 cells after treatment with 30 uM compound for 48 h. The data set is classed as functional, cell-based. The settings on record: Mus musculus. In short, it runs like this:
as §1

In data set [10] the test system is L1210. Description: Intracellular concentration was determined in murine L1210 cells after treatment with 100 uM compound for 4 hrs. The data set is classed as functional, cell-based. The settings on record: Mus musculus. The gist of the method: as §1
Data set [11] can be described thus: Iron clearing efficiency in bile-duct-cannulated rodents following a subcutaneous dosage of 450 umol/kg (iron excretion delayed until ~18 hours after administration). The data set is classed as functional.
The test system of data set [12] is L1210. The data set can be described thus: Intracellular concentration was determined in murine L1210 cells after treatment with 0.2 uM compound for 48 h. The settings on record: Mus musculus. The data set is classed as functional, cell-based. The gist of the method: as §1
A short description of data set [13]: Iron clearing efficiency in bile-duct-cannulated rodents following a subcutaneous dosage of 450 umol/kg. The data set is classed as ADME. As to conditions: rodentia, in vivo, sc. In short, it runs like this:
(§4)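 Bile-duct-cannulated rat model. Drug given sc at 450 µmol/kg, set for equivalent iron-binding capacity. Chelator-promoted iron excretion measured in both bile and urine. Multiple bile samples collected, so the kinetics of iron excretion could be followed.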

Data set [14] in a line: Iron clearing efficiency in urine of rodents following a subcutaneous dosage of 450 umol/kg. The data set is classed as ADME. The settings on record: rodentia, in vivo, sc. The gist of the method:
as §4

Data set [15] can be described thus: Iron clearing efficiency in bile of rodents following a subcutaneous dosage of 450 umol/kg. The data set is classed as ADME. The settings on record: rodentia, in vivo, sc. The gist of the method:
as §4

In data set [16] the test system is L1210. Description: Intracellular concentration was determined in murine L1210 cells after treatment with 100 uM compound for 48 hrs. The settings on record: Mus musculus. The data set is classed as functional, cell-based. In short, it runs like this:
as §1

Data set [17] relates to L1210. Description: Intracellular concentration was determined in murine L1210 cells after treatment with 50 uM compound for 48 h. The data set is classed as functional, cell-based. As to conditions: Mus musculus. In short, it runs like this: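 Murine leukemia L1210 cells exposed to compound for 48 h unless otherwise indicated. Intracellular concentration expressed as pmol/10^6 cells; 10^6 untreated cells taken as about 1 µL volume. Mean of at least two or three experiments, variation typically less than 10%.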

Regarding `FC(F)(F)CNCCCNCCCCNCCCNCC(F)(F)F`, in [1], the Concentration (pmol/10E6 cells) was less than 20. The Ratio in data set [2] is less than 0.2. Further, the IC50 in data set [3] is greater than 100 µM.
Regarding `C[C@]1(C(=O)O)CSC(c2ccc(O)cc2O)=N1` [DEFERITRIN], the Ki in [4] was greater than 500 µM. The figures for the Efficiency in data set [5], in [6] and in [7] were 93%, 7% and 1.1%, respectively. The Concentration (pmol/10E6 cells) in data set [1] was less than 50. Moreover, the results for the IC50 in data set [8] and in data set [3] were 19 µM and 20 µM, respectively. In data set [2], the Ratio is less than 0.5.
Regarding `CCNCCCNCCCCNCCCNCC` [BIS(ETHYL)SPERMINE], in data set [2], the Ratio amounted to 13.3. Also, in [9], the Concentration (pmol/10E6 cells) came out at 400.
In data set [4], `C[C@]1(C(=O)O)CSC(c2ccc(OCCCCNCCCNCCCN)cc2O)=N1` returned an inhibitory constant (Ki) of 73 µM. Besides, the Efficiency came out at 99% in data set [5], 1% in [6] and 9.2% in data set [7]. Also, the IC50 in [8] and in data set [3] was 40 µM in each case. In addition, the Ratio in data set [2] is listed as 0.7. Further, the Concentration (pmol/10E6 cells) in data set [10] turned out to be 71.
For `Cc1c(O)c(=O)ccn1CCCNCCCCNCCCN`, the Efficiency is given as less than 0.5% in [11], 1.8% in data set [13], 47% in data set [14] and 53% in data set [15]. Also, the inhibitory constant (Ki) in data set [4] came out at 3.7 µM. For the same compound, in data set [12], the Concentration (pmol/10E6 cells) was 390. In [8], this compound showed an IC50 of 0.2 µM. Also, the Ratio in data set [2] stood at 1950.
As for `CCOC(=O)[C@@]1(C)CSC(c2ccc(OCCCCNCCCNCCCN)cc2O)=N1`, the Concentration (pmol/10E6 cells) amounted to 947 in [16] and 2980 in data set [10]. The compound further showed a Ki in data set [4] of 5.7 µM. The Efficiency worked out at 97% in data set [5], 3% in data set [6] and 13.6% in [7]. Further, the IC50 in data set [8] and in [3] was 1.5 µM in each case.
In data set [4], `NCCCNCCCCNCCCNC(=O)c1ccc(C(=O)O)cc1` displayed a Ki of 27 µM. The same compound returned a Concentration (pmol/10E6 cells) in [1] of less than 70. In addition, the IC50 in data set [8] and in [3] was greater than 100 µM in each case. Moreover, the Ratio in data set [2] was less than 0.7.
As to `COC(=O)c1ccc(C(=O)NCCCNCCCCNCCCN)cc1`, the Concentration (pmol/10E6 cells) in data set [16] turned out to be 430. In [4], this compound yielded a Ki of 3.1 µM. In addition, the IC50 in data set [8] and in [3] was greater than 100 µM each time. Besides, the Ratio in data set [2] amounted to 4.3.
In the case of `Cc1c(O)c(=O)ccn1C` [DEFERIPRONE], the Ki in data set [4] is greater than 500 µM. Further, the Efficiency in data set [13] was 2.2%; in data set [14] it was 26%; in data set [15] it was 74%. Besides, the IC50 in data set [8] is 46 µM; in data set [3], 55 µM. For the same compound, the Ratio in data set [2] was 0.02. In data set [17], this compound came in with a Concentration (pmol/10E6 cells) of 1.

A word on the IC50: it is the concentration that inhibits the measured activity by half. Low values mean greater potency in that assay, high ones weaker potency in that assay. The term Ki denotes a dissociation constant, usually derived from enzyme kinetics or from competition with a known ligand.

The values are drawn from ChEMBL document CHEMBL1144451, “Polyamine-vectored iron chelators: the role of charge” (J Med Chem, 2005).
